Paper PMC5055850 (Bioorganic & medicinal chemistry, 2016)
Where two headings read alike, the source gives them in different places.

Columns and labels:
Type in all cases: cell-based
[1] = target: T1, FPR2 (Homo sapiens, UniProt P25090); assay: Ca2+ flux assay in FPR2-HL60 cells; settings: for Emax: read-out: FPR2-HL60 Efficacy; for FPR2-HL60 Efficacy: % of the response induced by 5 nM WKYMVm
T1 sequence (P25090 1-351): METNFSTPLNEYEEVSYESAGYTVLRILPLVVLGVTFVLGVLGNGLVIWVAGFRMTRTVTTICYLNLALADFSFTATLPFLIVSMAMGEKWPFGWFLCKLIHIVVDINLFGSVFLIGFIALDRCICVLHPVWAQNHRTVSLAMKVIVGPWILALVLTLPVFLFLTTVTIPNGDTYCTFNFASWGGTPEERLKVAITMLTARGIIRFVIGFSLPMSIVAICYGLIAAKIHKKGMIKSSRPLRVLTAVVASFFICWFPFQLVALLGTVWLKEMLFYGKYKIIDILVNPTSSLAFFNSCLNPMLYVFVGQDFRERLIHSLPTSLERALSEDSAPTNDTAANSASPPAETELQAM
How it was run: (§1)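 FPR1-, FPR2- or FPR3-transfected HL-60 cells grown in RPMI 1640 with 10% heat-inactivated FCS, 10 mM HEPES and G418 (1 mg/mL). Cells loaded with Fluo-4 AM (1.25 µg/mL final) for 30 min at 37 °C in the dark, then 2 × 10^5 cells/well. Fluorescence (ex 485/em 538 nm) read every 5 s for 240 s at room temperature. Peak rise over baseline normalized to 5 nM fMLF (FPR1) or 5 nM WKYMVm (FPR2, FPR3). EC50 from 5–6-point nonlinear fits, three independent experiments.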

[2] = test system: human polymorphonuclear neutrophils (hPMN); assay: Ca2+ flux assay in human neutrophils; settings: for EC50: Homo sapiens, Polymorphonuclear neutrophil, read-out: hPMN EC50; for hPMN Efficacy: % of the response induced by 5 nM fMLF
How it was run: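 Neutrophils from healthy donors' blood, purified by dextran sedimentation, Histopaque 1077 gradient and hypotonic red-cell lysis (>95% pure, >98% viable). Cells in HBSS− with 10 mM HEPES were loaded with Fluo-4 AM (1.25 µg/mL final) for 30 min at 37 °C, then plated at 2 × 10^5 cells/well. Fluorescence (485/538 nm) read every 5 s for 240 s at room temperature. Peak change normalized to 5 nM fMLF. EC50 from 5–6-point nonlinear regression, three experiments.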

[3] = target: T2, FPR1 (Homo sapiens, UniProt P21462); assay: Ca2+ flux assay in FPR1-HL60 cells; settings: for Emax: read-out: FPR1-HL60 Efficacy; for FPR1-HL60 Efficacy: % of the response induced by 5 nM fMLF
T2 sequence (P21462 1-350): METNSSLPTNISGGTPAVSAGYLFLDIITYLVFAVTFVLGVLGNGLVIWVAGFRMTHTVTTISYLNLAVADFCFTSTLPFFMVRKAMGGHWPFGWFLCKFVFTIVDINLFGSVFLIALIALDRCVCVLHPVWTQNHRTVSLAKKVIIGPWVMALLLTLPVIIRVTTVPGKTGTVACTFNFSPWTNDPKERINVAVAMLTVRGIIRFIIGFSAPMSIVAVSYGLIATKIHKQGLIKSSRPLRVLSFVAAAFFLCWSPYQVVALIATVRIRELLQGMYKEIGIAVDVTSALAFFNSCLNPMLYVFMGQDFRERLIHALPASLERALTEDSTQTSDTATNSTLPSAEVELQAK
How it was run: as §1

[4] = target: T3, FPR3 (Homo sapiens, UniProt P25089); assay: Ca2+ flux assay in FPR3-HL60 cells
T3 sequence (P25089 1-353): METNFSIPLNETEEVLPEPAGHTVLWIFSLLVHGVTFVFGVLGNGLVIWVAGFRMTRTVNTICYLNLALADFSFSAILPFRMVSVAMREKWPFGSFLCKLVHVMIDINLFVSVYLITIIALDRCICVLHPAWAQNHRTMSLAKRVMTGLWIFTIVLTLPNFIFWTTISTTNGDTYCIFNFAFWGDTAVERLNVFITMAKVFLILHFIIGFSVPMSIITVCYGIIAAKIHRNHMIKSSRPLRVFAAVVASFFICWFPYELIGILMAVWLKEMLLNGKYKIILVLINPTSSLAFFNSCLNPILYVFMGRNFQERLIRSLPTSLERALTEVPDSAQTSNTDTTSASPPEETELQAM
How it was run: as §1

[5] = test system: mouse polymorphonuclear neutrophils (mPMN); assay: Ca2+ flux assay in mouse neutrophils; settings: for mPMN Efficacy: % of the response induced by 5 nM WKYMVm; for EC50: Mus musculus, Polymorphonuclear neutrophil, read-out: mPMN EC50
How it was run: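 Neutrophils taken from BALB/c mouse tibia and femur bone marrow. Isolated on a 45/50/55/62/81% Percoll gradient (1600g, 30 min, 10 °C), then Histopaque 1119 to remove red cells, and kept in HBSS−. Ca2+ fluorescence (485/538 nm) monitored every 5 s for 240 s at room temperature after compound addition. Maximal change over baseline normalized to 5 nM WKYMVm. EC50 from 5–6-point nonlinear regression, three independent experiments.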

[6] = FPR2-HL60 EC50, Ca2+ flux, HL-60 cells transfected with FPR2
[7] = read-out: FPR2-HL60 EC50, Ca2+ flux, HL-60 cells transfected with FPR2
[8] = read-out: FPR1-HL60 EC50, Ca2+ flux, HL-60 cells transfected with FPR1

SMILES | EC50 [1, 6] | Emax [1] | EC50 [2] | EC50 [3] | Emax [3] | FPR2-HL60 Efficacy [1] | EC50 [1, 7] | hPMN Efficacy [2] | FPR1-HL60 Efficacy [3] | EC50 [3, 8] | EC50 [4] | FPR3-HL60 Efficacy ([4]; % of the response induced by 5 nM WKYMVm) | mPMN Efficacy [5] | EC50 [5] | FPR2-HL60 EC50 ([1]; Ca2+ flux, HL-60 cells transfected with FPR2)
CCOC(=O)c1c(C)nn(CC(=O)Nc2ccc(Br)cc2)c(=O)c1Nc1cccc(OC)c1 [Compound 19b, Ethyl 1-[(4-bromophenylcarbamoyl)methyl]-5-(3-methoxyphenylamino)-1,6-dihydro-3-methyl-6-oxopyridazine-4-carboxylate] | 1.9 ± 0.03 µM | 110% | 6.1 ± 1.7 µM | 2.5 ± 0.7 µM | 90% | – | – | – | – | – | – | – | – | – | –
CCCCCc1c(C)nn(CC(=O)Nc2ccc(Br)cc2)c(=O)c1Nc1cccc(OC)c1 [Compound 13d, N-(4-Bromophenyl)-2-[5-(3-methoxyphenylamino)-3-methyl-6-oxo-4-pentyldazin-1(6H)-yl]acetamide] | – | – | – | – | – | 115% | 0.19 ± 0.018 µM | 55% | 95% | 1.4 ± 0.34 µM | – | – | – | – | –
CCc1c(C)nn(CC(=O)Nc2ccc(Br)cc2)c(=O)c1Nc1cccc(OC)c1 [Compound 13a, N-(4-Bromophenyl)-2-[4-ethyl-5-(3-methoxyphenylamino)-3-methyl-6-oxopyridazin-1(6H)-yl]acetamide] | 0.061 ± 0.022 µM | 35% | 0.34 ± 0.11 µM | 0.18 ± 0.004 µM | 185% | – | – | – | – | – | 0.46 ± 0.014 µM | 35% | – | – | –
COc1cccc(Nc2c(C(=O)C3CCCCC3)c(C)nn(CC(=O)Nc3ccc(Br)cc3)c2=O)c1 [Compound 8f, N-(4-Bromophenyl)-2-[4-cyclohexanecarbonyl-5-(3-methoxyphenylamino)-3-methyl-6-oxopyridazin-1(6)-yl]acetamide] | – | – | – | – | – | 115% | 8.7 ± 0.47 µM | 120% | 110% | 10 ± 3.2 µM | – | – | – | – | –
CCCCC(=O)c1c(C)nn(CC(=O)Nc2ccc(Br)cc2)c(=O)c1Nc1cccc(OC)c1 [Compound 8d, N-(4-Bromophenyl)-2-[5–(3-methoxyphenylamino)-3-methyl-6-oxo-4-pentanoylpyridazin-1(6H)-yl]acetamide] | – | – | 8 ± 2.6 µM | 15.6 ± 2.6 µM | 45% | – | – | – | – | – | – | – | 105% | 24.1 ± 6.1 µM | –
CCCCc1c(C)nn(CC(=O)Nc2ccc(Br)cc2)c(=O)c1Nc1cccc(OC)c1 [Compound 13c, N-(4-Bromophenyl)-2-[4-butyl-5-(3-methoxyphenylamino)-3-methyl-6-oxopyridazin-1(6H)-yl]acetamide] | 4.5 ± 1.3 µM | 30% | 1.4 ± 0.8 µM | 3.6 ± 1.1 µM | 65% | – | – | – | – | – | – | – | – | – | –
COC(=O)c1c(C)nn(CC(=O)Nc2ccc(Br)cc2)c(=O)c1Nc1cccc(OC)c1 [Compound 19a, Methyl 1-[(4-bromophenylcarbamoyl)methyl]-5-(3-methoxyphenylamino)-1,6-dihydro-3-methyl-6-oxopyridazine-4-carboxylate] | 2.3 ± 0.49 µM | 60% | 22.1 ± 5.3 µM | 4.4 ± 0.6 µM | 25% | – | – | – | – | – | – | – | – | – | –
Cc1nn(CC(=O)Nc2ccc(Br)cc2)c(=O)c(N)c1-c1ccn(C)n1 [Compound 26, 2-[5-Amino-3-methyl-4-(1-methyl-1H-pyrazol-3-yl)-6-oxopyridazin-1(6H)-yl]-N-(4-bromophenyl)acetamide] | 1.9 ± 0.71 µM | 40% | 3.5 ± 0.32 µM | 2.9 ± 0.14 µM | 75% | – | – | – | – | – | – | – | 45% | 5.6 ± 2.4 µM | –
CCCC(=O)c1c(C)nn(CC(=O)Nc2ccc(Br)cc2)c(=O)c1Nc1cccc(OC)c1 [Compound 8c, N-(4-Bromophenyl)-2-[4-butyryl-5-(3-methoxyphenylamino)-3-methyl-6-oxopyridazin-1(6H)-yl]acetamide] | 8.1 ± 2.1 µM | 90% | 24 ± 4.2 µM | 11.8 ± 3.5 µM | 70% | – | – | – | – | – | – | – | – | – | –
COc1cccc(Nc2cc(C)nn(CC(=O)Nc3ccc(Br)cc3)c2=O)c1 [Compound 29a, N-(4-Bromophenyl)-2-[5-(3-methoxyphenylamino)-3-methyl-6-oxopyridazin-1(6H)-yl]-acetamide] | 9.6 ± 2 µM | 65% | 0.56 ± 0.12 µM | 0.24 ± 0.09 µM | 120% | – | – | – | – | – | – | – | – | – | –
Cc1nn(CC(=O)Nc2ccc(Br)cc2)c(=O)c(N)c1-c1cc[nH]n1 [Compound 25, 2-[5-Amino-3-methyl-6-oxo-4-(1H-pyrazol-3-yl)-6H-pyridazin-1-yl]-N-(4-bromo--phenyl)acetamide] | – | – | – | – | – | 60% | 13.5 ± 1.8 µM | 140% | 135% | 8.4 ± 1.5 µM | – | – | – | – | –
CCC(=O)c1c(C)nn(CC(=O)Nc2ccc(Br)cc2)c(=O)c1Nc1cccc(OC)c1 [Compound 8b, N-(4-Bromophenyl)-2-[5-(3-methoxyphenylamino)-3-methyl-6-oxo-4-propionylpyridazin-1(6H)-yl]acetamide] | 0.78 ± 0.1 µM | 190% | 5.5 ± 1.6 µM | 2.7 ± 0.8 µM | 130% | – | – | – | – | – | – | – | 75% | 8.4 ± 2.6 µM | –
CCCc1c(C)nn(CC(=O)Nc2ccc(Br)cc2)c(=O)c1Nc1cccc(OC)c1 [Compound 13b, N-(4-Bromophenyl)-2-[5-(3-methoxyphenylamino)-3-methyl-6-oxo-4-propylpyridazin-1(6H)-yl]acetamide] | – | – | – | – | – | – | – | – | – | – | – | – | – | – | completely devoid of activity
COc1cccc(Nc2cc(C)cn(CC(=O)Nc3ccc(Br)cc3)c2=O)c1 [Compound 29b, N-(4-Bromophenyl)-2-[3-(3-methoxyphenylamino)-5-methyl-2-oxopyridin-1(2H)-yl]acetamide] | 8.1 ± 1.7 µM | 75% | 4.31 ± 0.4 µM | 2.5 ± 0.7 µM | 110% | – | – | – | – | – | – | – | – | – | –
COc1cccc(Nc2c(C(=O)C3CCCC3)c(C)nn(CC(=O)Nc3ccc(Br)cc3)c2=O)c1 [Compound 8e, N-(4-Bromophenyl)-2-[4–cyclopentanecarbonyl-5-(3-methoxyphenylamino)-3-methyl-6-oxopyridazin-1(6H)-yl]acetamide] | 10.5 ± 2.1 µM | 60% | 1.7 ± 0.4 µM | 1.6 ± 0.4 µM | 110% | – | – | – | – | – | – | – | 120% | 15.9 ± 4.9 µM | –
